According to ChEMBL document CHEMBL1139778, “Synthesis and biological evaluation of cinnamyl compounds as potent antitumor agents” (Bioorg Med Chem Lett, 2007):
Calls of active or inactive are those of the source. No cut-off for these calls is given here.

Legend:
HCT-116 [1] = experiment: Growth inhibition of human HCT116 cells after 24 hrs by ELISA; type: functional; details: HCT-116, 24 h
SK-OV-3 = experiment: Growth inhibition of human SKOV3 cells after 24 hrs by ELISA; type: functional; details: SK-OV-3, 24 h
NCI-H23 = experiment: Growth inhibition of human NCI-H23 cells after 24 hrs by ELISA; type: functional; details: NCI-H23, 24 h
A549 = experiment: Growth inhibition of human A549 cells after 24 hrs by ELISA; type: functional; details: A549, 24 h
[2] = Growth inhibition of human […] cells after 24 hrs by ELISA; type: functional
SW-620 [3] = experiment: Cell cycle arrest in human SW620 cells assessed as accumulation at G2/M phase at 30 uM after 24 hrs by flow cytometry; type: functional
Summary of the method: (§1)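 After treatment, cells harvested at 24 h, trypsinized, washed with PBS, fixed overnight in ice-cold 70% EtOH, then treated with RNase A 100 µg/mL at 37 °C for 30 min. Stained with propidium iodide (final 50 µg/mL). DNA content of 20,000 fixed cells read by flow cytometry (FACScalibur); phase distribution from cell cycle modelling.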

SW-620 [4] = experiment: Antitumor activity against human SW620 cells in nude mouse assessed as tumor volume on day 7 at 50 mg/kg, […]; type: functional; details: route intraperitoneal
SW-620 [5] = experiment: Cell cycle arrest in human SW620 cells assessed as accumulation at subG1 phase at 20 uM after 24 hrs by flow cytometry; type: functional; summary of the method: as §1
HCT-116 [6] = experiment: Cell cycle arrest in human HCT116 cells assessed as accumulation at G0/G1 phase at 30 uM after 24 hrs by flow cytometry; type: functional; summary of the method: as §1
SW-620 [7] = experiment: Cell cycle arrest in human SW620 cells assessed as accumulation at subG1 phase at 30 uM after 24 hrs by flow cytometry; type: functional; summary of the method: as §1
HCT-116 [8] = experiment: Cell cycle arrest in human HCT116 cells assessed as accumulation at S phase at 20 uM after 24 hrs by flow cytometry; type: functional; summary of the method: as §1
HCT-116 [9] = experiment: Induction of PARP cleavage in human HCT116 cells at 20 uM after 24 hrs; type: functional, cell-based
Summary of the method: (§2)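 HCT116 cells treated for 24 h, lysed in RIPA buffer; 40 µg lysate resolved by 15% SDS–PAGE, blotted to PVDF, blocked in 5% milk/TBS-T. Primary antibodies 2 h at room temperature, HRP goat anti-rabbit secondary, chemiluminescent detection on X-ray film for PARP and caspase-3 cleavage.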

HCT-116 [10] = experiment: Induction of caspase 3 cleavage in human HCT116 cells at 20 uM after 24 hrs; type: functional, cell-based; summary of the method: as §2
SW-620 [11] = experiment: Antitumor activity against human SW620 cells in nude mouse assessed as tumor volume on day 14 at 50 mg/kg, ip for 20 days; type: organism-based; set-up: dose 50 mg/kg, route intraperitoneal; details: in vivo
Summary of the method: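 SW620 human colon adenocarcinoma cells (3 × 10⁷ cells/mL) implanted subcutaneously in right flank of nude mice on day 0. Compound in 0.5% Tween 80 given ip at 50 mg/kg per day; vehicle control and doxifluridine 50 mg/kg reference; 8 mice per group. Tumor volume estimated as length × width × height/2; mice sacrificed on day 14.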

HCT-116 [12] = experiment: Cell cycle arrest in human HCT116 cells assessed as accumulation at S phase at 40 uM after 24 hrs by flow cytometry; type: functional; summary of the method: as §1
HCT-116 [13] = experiment: Cell cycle arrest in human HCT116 cells assessed as accumulation at subG1 phase at 40 uM after 24 hrs by flow cytometry; type: functional; summary of the method: as §1
SW-620 [14] = experiment: Cell cycle arrest in human SW620 cells assessed as accumulation at G0/G1 phase at 40 uM after 24 hrs by flow cytometry; type: functional; summary of the method: as §1
HCT-116 [15] = experiment: Cell cycle arrest in human HCT116 cells assessed as accumulation at G2/M phase at 40 uM after 24 hrs by flow cytometry; type: functional; summary of the method: as §1
SW-620 [16] = experiment: Antitumor activity against human SW620 cells in nude mouse assessed as tumor volume on day 5 at 50 mg/kg, […]; type: functional; details: route intraperitoneal
[17] = system: SW620 (human colon adenocarcinoma); experiment: Induction of apoptosis in human SW620 cells at 30 uM after 24 hrs
SW-620 [18] = experiment: Cell cycle arrest in human SW620 cells assessed as accumulation at G2/M phase at 40 uM after 24 hrs by flow cytometry; type: functional; summary of the method: as §1
SW-620 [19] = experiment: Cell cycle arrest in human SW620 cells assessed as accumulation at S phase at 40 uM after 24 hrs by flow cytometry; type: functional; summary of the method: as §1
SW-620 [20] = experiment: Cell cycle arrest in human SW620 cells assessed as accumulation at G0/G1 phase at 20 uM after 24 hrs by flow cytometry; type: functional; summary of the method: as §1
HCT-116 [21] = experiment: Cell cycle arrest in human HCT116 cells assessed as accumulation at subG1 phase at 30 uM after 24 hrs by flow cytometry; type: functional; summary of the method: as §1
HCT-116 [22] = experiment: Cell cycle arrest in human HCT116 cells assessed as accumulation at G2/M phase at 20 uM after 24 hrs by flow cytometry; type: functional; summary of the method: as §1
SW-620 [23] = experiment: Cell cycle arrest in human SW620 cells assessed as accumulation at S phase at 30 uM after 24 hrs by flow cytometry; type: functional; summary of the method: as §1
HCT-116 [24] = experiment: Cell cycle arrest in human HCT116 cells assessed as accumulation at G0/G1 phase at 20 uM after 24 hrs by flow cytometry; type: functional; summary of the method: as §1
SW-620 [25] = experiment: Antitumor activity against human SW620 cells in nude mouse assessed as tumor volume on day 9 at 50 mg/kg, […]; type: functional; details: route intraperitoneal
HCT-116 [26] = experiment: Cell cycle arrest in human HCT116 cells assessed as accumulation at G0/G1 phase at 40 uM after 24 hrs by flow cytometry; type: functional; summary of the method: as §1
SW-620 [27] = experiment: Cell cycle arrest in human SW620 cells assessed as accumulation at G0/G1 phase at 30 uM after 24 hrs by flow cytometry; type: functional; summary of the method: as §1
HCT-116 [28] = experiment: Cell cycle arrest in human HCT116 cells assessed as accumulation at G2/M phase at 30 uM after 24 hrs by flow cytometry; type: functional; summary of the method: as §1
SW-620 [29] = experiment: Antitumor activity against human SW620 cells in nude mouse assessed as tumor volume on day 12 at 50 mg/kg, […]; type: functional; details: route intraperitoneal
SW-620 [30] = experiment: Cell cycle arrest in human SW620 cells assessed as accumulation at G2/M phase at 20 uM after 24 hrs by flow cytometry; type: functional; summary of the method: as §1
HCT-116 [31] = experiment: Cell cycle arrest in human HCT116 cells assessed as accumulation at subG1 phase at 20 uM after 24 hrs by flow cytometry; type: functional; summary of the method: as §1
SW-620 [32] = experiment: Cell cycle arrest in human SW620 cells assessed as accumulation at subG1 phase at 40 uM after 24 hrs by flow cytometry; type: functional; summary of the method: as §1
SW-620 [33] = experiment: Cell cycle arrest in human SW620 cells assessed as accumulation at S phase at 20 uM after 24 hrs by flow cytometry; type: functional; summary of the method: as §1
HCT-116 [34] = experiment: Cell cycle arrest in human HCT116 cells assessed as accumulation at S phase at 30 uM after 24 hrs by flow cytometry; type: functional; summary of the method: as §1

For `CO/N=C/C=C/c1ccccc1OC(=O)c1ccccc1`, the GI50 (HCT-116 [1]) was over 100 µM, the GI50 (SK-OV-3) was over 100 µM and the GI50 (NCI-H23) was over 100 µM. The GI50 (A549) was over 100 µM and the GI50 [2] was over 100 µM.
Work on `O=C(/C=C/c1ccccc1OC(=O)c1ccccc1)NO` yielded a GI50 (HCT-116 [1]) of 11.2 µM, a GI50 (SK-OV-3) of 35.3 µM and a GI50 (NCI-H23) of 17.5 µM. The GI50 (A549) was 44.9 µM and the GI50 [2] was 20.2 µM.
`COc1ccccc1/C=C/C(=O)NO` showed a GI50 (HCT-116 [1]) of 15.3 µM, a GI50 (SK-OV-3) of 48.8 µM and a GI50 (NCI-H23) of 26.9 µM. The GI50 (A549) was 53.5 µM and the GI50 [2] was 16.8 µM.
`O=C(/C=C/c1ccccc1OC(=O)c1ccccc1)NOC(=O)c1ccccc1` gave a GI50 (HCT-116 [1]) of 13.6 µM, a GI50 (SK-OV-3) of 12.9 µM and a GI50 (NCI-H23) of 18.2 µM. It also gave a GI50 (A549) of 8.8 µM and a GI50 [2] of 3.2 µM.
`O=C(/C=C/c1ccccc1OC(=O)c1ccccc1)NOC(=O)N1CCOCC1` gave an Activity (SW-620 [3]) of 26.41%, an Activity (SW-620 [4]) of 4.3 mm3 and an Activity (SW-620 [5]) of 3.03%. The Activity (HCT-116 [6]) was 41.4%, the Activity (SW-620 [7]) was 3.5% and the Activity (HCT-116 [8]) was 22.05%. The Activity (HCT-116 [9]) was “Active”, the Activity (HCT-116 [10]) was “Active” and the Activity (SW-620 [11]) was 89 mm3. For the same compound, the GI50 (HCT-116 [1]) was 12.5 µM, the Activity (HCT-116 [12]) was 26.88% and the Activity (HCT-116 [13]) was 36.83%. The Activity (SW-620 [14]) was 33.34%, the Activity (HCT-116 [15]) was 42.06% and the Activity (SW-620 [16]) was 1.4 mm3. The Activity [17] was “Active”, the Activity (SW-620 [18]) was 40.14% and the GI50 (SK-OV-3) was 12.7 µM. It also gave an Activity (SW-620 [19]) of 26.52%, an Activity (SW-620 [20]) of 48.88% and an Activity (HCT-116 [21]) of 39.14%. For the same compound, the Activity (HCT-116 [22]) was 35.23%, the Activity (SW-620 [23]) was 26.12% and the Activity (HCT-116 [24]) was 42.72%. It also gave an Activity (SW-620 [25]) of 17.3 mm3, an Activity (HCT-116 [26]) of 31.06% and a GI50 (NCI-H23) of 12.9 µM. The Activity (SW-620 [27]) was 46.46%, the Activity (HCT-116 [28]) was 38.22% and the Activity (SW-620 [29]) was 45 mm3. For the same compound, the Activity (SW-620 [30]) was 22.33%, the Activity (HCT-116 [31]) was 32.36% and the Activity (SW-620 [32]) was 12.7%. It also gave an Activity (SW-620 [33]) of 27.79%, a GI50 (A549) of 25.2 µM and an Activity (HCT-116 [34]) of 20.39%. It also gave a GI50 [2] of 5.8 µM.
With `O=C(/C=C/c1ccccc1O)NO` the GI50 (HCT-116 [1]) was 16.8 µM, the GI50 (SK-OV-3) was 50.4 µM and the GI50 (NCI-H23) was 27.8 µM. It also gave a GI50 (A549) of 55.2 µM and a GI50 [2] of 49.8 µM.
Compound `CN1CCN(C(=O)ONC(=O)/C=C/c2ccccc2OC(=O)c2ccccc2)CC1` has a GI50 (HCT-116 [1]) of 40.4 µM, a GI50 (SK-OV-3) of over 100 µM and a GI50 (NCI-H23) of 45.2 µM. For the same compound, the GI50 (A549) was over 100 µM and the GI50 [2] was 89.3 µM.
Compound `CC(=O)ONC(=O)/C=C/c1ccccc1OC(=O)c1ccccc1` has a GI50 (HCT-116 [1]) of 21.3 µM, a GI50 (SK-OV-3) of 16.8 µM and a GI50 (NCI-H23) of 26.3 µM. It also gave a GI50 (A549) of 30.2 µM and a GI50 [2] of 18.6 µM.
For `C[C@H]1O[C@@H](n2cc(F)c(=O)[nH]c2=O)[C@H](O)[C@@H]1O` [DOXIFLURIDINE], the Activity (SW-620 [4]) was 15 mm3, the Activity (SW-620 [11]) was 120.7 mm3 and the Activity (SW-620 [16]) was 3.8 mm3. It also gave an Activity (SW-620 [25]) of 41.4 mm3 and an Activity (SW-620 [29]) of 77.9 mm3.
With `O=C(Cl)/C=C/c1ccccc1OC(=O)c1ccccc1` the GI50 (HCT-116 [1]) was over 100 µM, the GI50 (SK-OV-3) was over 100 µM and the GI50 (NCI-H23) was over 100 µM. For the same compound, the GI50 (A549) was over 100 µM and the GI50 [2] was over 100 µM.
In the case of `CN1CCN(C(=O)/C=C/c2ccccc2OC(=O)c2ccccc2)CC1`, the GI50 (HCT-116 [1]) is reported as over 100 µM, the GI50 (SK-OV-3) is reported as over 100 µM and the GI50 (NCI-H23) is reported as over 100 µM. For the same compound, the GI50 (A549) was over 100 µM and the GI50 [2] was over 100 µM.
